How the values were obtained:
Plasma [1] = assay: Antiplatelet activity in human platelet rich plasma assessed as inhibition of arachidonic acid-induced platelet aggregation; assay type: functional
Procedure, shortened: (§1)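 PRP was prepared from whole blood of healthy volunteers. Compounds were added to PRP at 10, 20, 50 and 100, with aspirin at 5 as reference and PEG-400 as vehicle control. Aggregation was induced with ADP or arachidonic acid, and IE50 was derived from the concentration series.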

Plasma [2] = assay: Antiplatelet activity in human platelet rich plasma assessed as inhibition of ADP-induced platelet aggregation; assay type: functional; procedure, shortened: as §1

| Structure (SMILES) | IE50 (Plasma [1]) [µM] | IE50 (Plasma [2]) [µM] |
| --- | --- | --- |
| CC(C)C/C=C1\OC(=O)c2ccccc21 | 17.9 | 204 |
| CC[C@@H]1OC(=O)c2ccccc21 | 16.9 | 209 |
| CCC[C@@H]1OC(=O)c2ccccc21 | 16.9 | 142 |
| CCCCCCC[C@H]1OC(=O)c2ccccc21 | 14.7 | 143 |
| CC(C)CCC1OC(=O)c2ccccc21 (configuration not stated) | 15.4 | 201 |
| CCCCCCC1OC(=O)c2ccccc21 (configuration not stated) | 15.8 | 220 |
| CCCCCCCC1OC(=O)c2ccccc21 (configuration not stated) | 16.1 | 153 |
| CC[C@H]1OC(=O)c2ccccc21 | 14.1 | 114 |
| CCCC[C@H]1OC(=O)c2ccccc21 | 13.2 | 94.7 |
| CCCCCC/C=C1\OC(=O)c2ccccc21 | 18 | 289 |
| CCC1OC(=O)c2ccccc21 (configuration not stated) | 15.2 | 164 |
| CC(C)CC[C@H]1OC(=O)c2ccccc21 | 14.3 | 116 |
| CCCCC[C@@H]1OC(=O)c2ccccc21 | 17.9 | 203 |
| CCCCCCC[C@@H]1OC(=O)c2ccccc21 | 18.7 | 176 |
| CCCC1OC(=O)c2ccccc21 (configuration not stated) | 14.9 | 133 |
| CCCCCC[C@H]1OC(=O)c2ccccc21 | 14.4 | 139 |
| CC(C)CC[C@@H]1OC(=O)c2ccccc21 | 17.2 | 207 |
| CCCCCC[C@@H]1OC(=O)c2ccccc21 | 18.5 | 217 |
| CCCC/C=C1\OC(=O)c2ccccc21 | 17.6 | 201 |
| CCCCC/C=C1\OC(=O)c2ccccc21 | 17.1 | 243 |
| CCC[C@H]1OC(=O)c2ccccc21 | 13.8 | 112 |
| CCCCC[C@H]1OC(=O)c2ccccc21 | 15.1 | 178 |
| CCCCCC1OC(=O)c2ccccc21 (configuration not stated) | 16.4 | 180 |
| C/C=C1\OC(=O)c2ccccc21 | 16 | – |
| CC/C=C1\OC(=O)c2ccccc21 | 16.1 | 171 |
| CCCC[C@@H]1OC(=O)c2ccccc21 [(3S)-BUTYLPHTHALIDE] | 16.1 | 193 |
| CC(=O)Oc1ccccc1C(=O)O [ASPIRIN] | 12.3 | 118 |
| CCCCC1OC(=O)c2ccccc21 (stereo not drawn) [RAC-3-N-BUTYLPHTHALIDE] | 14.5 | 170 |
| CCC/C=C1\OC(=O)c2ccccc21 [Z-butylidenephthalide] | 16.1 | 204 |
